The results in this text go back to ChEMBL document CHEMBL1165901, “Synthesis and biological evaluation of dialkylaminoalkylamino benzo[c][1,7] and [1,8]phenanthrolines as antiproliferative agents” (Eur J Med Chem, 2010).

Activity calls are given as the source filed them. No cut-off for these calls is given here.

In test [1] the test system is Calf thymus DNA. The test is described as follows: Binding affinity to calf thymus DNA assessed as decrease in absorbance at 20 uM by UV-visible spectrophotometry. It is filed as nucleic-acid assay. Particulars: Bos taurus. The gist of the method: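 Compound at […], with or without CT-DNA at […], in 1 mL BPE buffer pH 7.1 in a 10 mm quartz cuvette. Spectra scanned 230–500 nm against a blank holding the same DNA concentration in the same buffer. Drug/DNA ratio 1; DMSO stocks diluted into buffer.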

For a further test, the system named is L1210. As to the kind of experiment: Cytotoxicity against mouse L1210 cells. The test is classed as functional, cell-based. The gist of the method:
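Mouse leukemia L1210 cells grown in RPMI 1640 with 10% FCS, 2 mM glutamine, penicillin/streptomycin and 10 mM HEPES pH 7.4. Exposed 48 h to nine graded drug concentrations in triplicate. Read by microculture tetrazolium assay. IC50 is the concentration that halves absorbance relative to untreated cells; mean of 3.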

Test [2] concerns Calf thymus DNA. The test is described as follows: Binding affinity to calf thymus DNA assessed as circular dichroism at 50 uM by J810 Jasco spectrophotometer. The test is classed as nucleic-acid assay. Particulars: Bos taurus. The gist of the method: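 CT-DNA deproteinized with SDS and dialyzed against 1 mM sodium cacodylate pH 7.0. Drug at […], with or without […] base pairs CT-DNA, in 1 mL 1 mM sodium cacodylate pH 7.0. CD spectra recorded 500–230 nm at 0.1 nm resolution.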
For orientation: CD spectra are sensitive to the conformation of chiral molecules.

Test [3] addresses DNA topoisomerase 2-alpha (Homo sapiens) (UniProt P11388). The test is described as follows: Inhibition of human recombinant topoisomerase 2-mediated relaxation of supercoiled […] by agarose gel electrophoresis. The gist of the method:
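Supercoiled pUC19 (350 ng) preincubated with compound at […], or etoposide at 20 or 50, before adding 10 units human topoisomerase II; 37 °C for 45 min in cleavage buffer. Stopped with SDS 0.25% plus proteinase K, 30 min at 50 °C. Run on 1% agarose containing ethidium bromide, 2 h at 120 V in TBE.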

For test [4], the system named is Calf thymus DNA. The test is described as follows: Binding affinity to calf thymus DNA assessed as decrease in fluorescence intensity at 20 uM by fluorescence spectrophotometry. It is filed as nucleic-acid assay. The conditions noted are these: Bos taurus. The gist of the method: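 Fluorescent compound at […] in 1 mL BPE buffer pH 7.1, with or without […] CT-DNA, in a 10 mm quartz cuvette. Excitation at 268, 275 or 285 nm depending on compound; emission spectra scanned.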

For test [5], the system named is Calf thymus DNA. As to the kind of experiment: Binding affinity to calf thymus DNA assessed as change in melting temperature. It is filed as nucleic-acid assay. Particulars: Bos taurus. The gist of the method: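 CT-DNA ([…] as printed) in 1 mL BPE buffer pH 7.1 (6 mM Na2HPO4, 2 mM NaH2PO4, 1 mM EDTA), alone or with drug at base pair/drug ratio 1. A260 recorded every min, 20–100 °C at 1 °C/min, Peltier-controlled. Tm taken as midpoint of hyperchromic double- to single-strand transition; ΔTm relative to DNA alone.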

For test [6], the target named is T1, DNA topoisomerase 1 (Homo sapiens) (UniProt P11387).
T1 sequence (whole entry): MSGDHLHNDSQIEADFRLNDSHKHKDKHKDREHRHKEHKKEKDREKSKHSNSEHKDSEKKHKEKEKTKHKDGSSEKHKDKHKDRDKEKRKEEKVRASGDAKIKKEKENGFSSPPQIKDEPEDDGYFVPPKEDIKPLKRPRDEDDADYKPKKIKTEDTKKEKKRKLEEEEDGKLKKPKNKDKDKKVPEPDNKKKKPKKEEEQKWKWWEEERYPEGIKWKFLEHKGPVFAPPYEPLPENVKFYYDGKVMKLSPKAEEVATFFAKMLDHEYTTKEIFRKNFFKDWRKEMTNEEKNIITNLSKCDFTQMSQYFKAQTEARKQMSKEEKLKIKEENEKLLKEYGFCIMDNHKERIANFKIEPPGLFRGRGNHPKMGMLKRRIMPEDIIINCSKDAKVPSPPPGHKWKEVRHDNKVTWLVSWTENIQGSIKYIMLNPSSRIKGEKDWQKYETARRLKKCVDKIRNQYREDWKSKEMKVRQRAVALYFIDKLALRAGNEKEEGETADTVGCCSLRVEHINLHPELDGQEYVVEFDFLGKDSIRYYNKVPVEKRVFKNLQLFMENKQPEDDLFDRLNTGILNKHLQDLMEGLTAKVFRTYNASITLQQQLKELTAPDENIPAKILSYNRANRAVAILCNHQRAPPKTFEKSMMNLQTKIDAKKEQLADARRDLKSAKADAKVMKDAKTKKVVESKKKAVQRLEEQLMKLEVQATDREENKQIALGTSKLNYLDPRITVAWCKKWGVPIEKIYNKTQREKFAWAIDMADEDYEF
The test is described as follows: Inhibition of human recombinant topoisomerase 1-mediated relaxation of supercoiled pUC19 by agarose gel electrophoresis.

The target of test [7] is T1, DNA topoisomerase 1 (Homo sapiens). As to the kind of experiment: Inhibition of human recombinant topoisomerase 1-mediated relaxation of supercoiled pUC19 at 1 to 5 uM by agarose gel electrophoresis.

Sequence of DNA topoisomerase 2-alpha (Homo sapiens) (P11388 whole entry): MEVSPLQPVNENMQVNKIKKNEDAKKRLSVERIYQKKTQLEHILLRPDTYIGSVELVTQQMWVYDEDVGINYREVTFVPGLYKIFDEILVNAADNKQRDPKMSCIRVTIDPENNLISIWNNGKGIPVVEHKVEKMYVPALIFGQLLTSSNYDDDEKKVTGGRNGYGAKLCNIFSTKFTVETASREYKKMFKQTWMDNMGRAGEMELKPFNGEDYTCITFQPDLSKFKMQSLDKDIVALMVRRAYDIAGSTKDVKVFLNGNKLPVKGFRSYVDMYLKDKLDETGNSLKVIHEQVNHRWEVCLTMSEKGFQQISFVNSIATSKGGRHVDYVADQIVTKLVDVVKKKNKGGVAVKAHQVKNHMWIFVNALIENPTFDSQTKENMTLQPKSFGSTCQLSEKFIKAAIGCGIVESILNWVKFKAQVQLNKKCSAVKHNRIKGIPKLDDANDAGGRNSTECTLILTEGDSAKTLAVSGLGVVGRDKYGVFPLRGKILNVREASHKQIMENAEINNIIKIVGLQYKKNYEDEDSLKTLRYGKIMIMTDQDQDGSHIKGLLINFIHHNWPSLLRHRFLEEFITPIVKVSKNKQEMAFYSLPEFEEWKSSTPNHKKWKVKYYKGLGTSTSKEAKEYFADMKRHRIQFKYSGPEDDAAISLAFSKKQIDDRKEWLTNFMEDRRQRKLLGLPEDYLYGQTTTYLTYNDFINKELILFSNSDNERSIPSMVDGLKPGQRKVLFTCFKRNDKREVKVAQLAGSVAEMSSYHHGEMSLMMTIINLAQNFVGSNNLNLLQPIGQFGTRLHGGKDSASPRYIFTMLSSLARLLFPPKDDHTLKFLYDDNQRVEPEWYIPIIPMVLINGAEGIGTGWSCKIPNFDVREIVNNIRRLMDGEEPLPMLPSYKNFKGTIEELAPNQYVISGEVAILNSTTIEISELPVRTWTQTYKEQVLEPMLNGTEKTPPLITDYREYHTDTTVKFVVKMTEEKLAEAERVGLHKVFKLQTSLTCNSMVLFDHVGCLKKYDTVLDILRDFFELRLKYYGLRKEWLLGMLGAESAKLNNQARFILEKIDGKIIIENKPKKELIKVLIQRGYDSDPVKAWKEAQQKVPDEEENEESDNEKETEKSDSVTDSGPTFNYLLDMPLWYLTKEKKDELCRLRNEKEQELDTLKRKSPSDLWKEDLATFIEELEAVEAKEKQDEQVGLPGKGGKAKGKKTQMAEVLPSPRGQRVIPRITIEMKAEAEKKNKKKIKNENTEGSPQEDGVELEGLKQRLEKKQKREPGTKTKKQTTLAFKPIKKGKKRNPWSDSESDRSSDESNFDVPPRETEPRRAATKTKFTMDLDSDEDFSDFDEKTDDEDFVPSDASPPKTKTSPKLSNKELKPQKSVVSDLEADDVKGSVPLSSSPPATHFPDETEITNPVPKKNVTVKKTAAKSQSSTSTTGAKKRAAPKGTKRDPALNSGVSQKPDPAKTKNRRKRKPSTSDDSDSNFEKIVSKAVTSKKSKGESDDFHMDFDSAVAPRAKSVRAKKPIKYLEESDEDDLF

For `CN(C)CCCNc1ccc2c(ccc3c4cc5c(cc4cnc23)OCO5)n1`, the result (in the test with Calf thymus DNA [1]; in the test with Calf thymus DNA [2]; in test [3]; in the test with Calf thymus DNA [4]) was Active. Also, the IC50 (usually the concentration needed to halve the response being measured) in the test with L1210 amounted to 510 nM.

With `CCN(CC)CCNc1ccc2c(ccc3c4cc5c(cc4cnc23)OCO5)n1`, the result (in the test with Calf thymus DNA [1]; in test [6]; in test [3]; in the test with Calf thymus DNA [4]) was Active. In the test on Calf thymus DNA [5], the ΔTm – broadly, the change in melting temperature against a reference sample – amounted to 5 °C. This compound had a half-inhibitory concentration (IC50) in the test on L1210 of 1740 nM. Also, the outcome in test [7] was inactive.

In the case of `CCN(CC)CCNc1nccc2c1ccc1c3cc(OC)c(OC)cc3cnc21`, the result (in the test on Calf thymus DNA [1]; in test [3]) was Active. In the test on Calf thymus DNA [5], the ΔTm was 9 °C. The same compound returned a half-inhibitory concentration (IC50) with L1210 of 1770 nM.

Take `COc1cc2cnc3c4ccc(NCCN(C)C)nc4ccc3c2cc1OC`: the result (in the test on Calf thymus DNA [1]; in test [6]; in test [3]; in the test with Calf thymus DNA [4]) was Active. In addition, the ΔTm in the test on Calf thymus DNA [5] came to 12 °C. The IC50 with L1210 was found to be 1730 nM. In addition, the inhibition result in test [7] is “inactive”.

With `CCN(CC)CCNc1ccc2c(ccc3c4cc(OC)c(OC)cc4cnc23)n1`, the result (in the test on Calf thymus DNA [1]; in test [3]; in the test on Calf thymus DNA [4]) was Active. Moreover, in the test on Calf thymus DNA [5], the ΔTm came out at 5 °C. In the test with L1210, this compound displayed an IC50 of 960 nM.

As to `c1cnc2ccc3c4cc5c(cc4cnc3c2c1)OCO5`, inhibition with L1210 was half-maximal at 8800 nM (IC50).

For the compound `COc1cc2cnc3c4ccnc(NCCCN(C)C)c4ccc3c2cc1OC`, the outcome (in the test with Calf thymus DNA [1]; in test [3]) was Active. In the test with L1210, this compound registered a half-inhibitory concentration (IC50) of 1800 nM.

`COc1cc2c(ccc3c4cc(OC)c(OC)cc4c[n+](C)c23)cc1O` [FAGARONINE] showed a 50% inhibitory concentration (IC50) in the test with L1210 of 6600 nM.

Turning to `COc1cc2cnc3c4ccc(NCCCN(C)C)nc4ccc3c2cc1OC`, the result (in the test on Calf thymus DNA [1]; in test [3]; in the test with Calf thymus DNA [4]) was Active. For the same compound, in the test with Calf thymus DNA [5], the shift in melting temperature (ΔTm) was 0 °C. The compound also came in with a 50% inhibitory concentration (IC50) with L1210 of 2850 nM.

Turning to `CCN(CC)CCCNc1ccc2c(ccc3c4cc(OC)c(OC)cc4cnc23)n1`, the outcome (in the test with Calf thymus DNA [1]; in test [3]; in the test on Calf thymus DNA [4]) was Active. Also, half-maximal inhibition in the test on L1210 (IC50) was put at 1260 nM.

Consider `CN(C)CCNc1nccc2c1ccc1c3cc4c(cc3cnc21)OCO4`, for which the result (with Calf thymus DNA [1]; in test [6]; in test [3]) was Active. For the same compound, the ΔTm in the test with Calf thymus DNA [5] worked out at 7 °C. Also, the result in test [7] was inactive.

Consider `CCN(CC)CCCNc1ccc2c(ccc3c4cc5c(cc4cnc23)OCO5)n1`, for which the result (with Calf thymus DNA [1]; in the test on Calf thymus DNA [2]; in test [3]; with Calf thymus DNA [4]) was Active. Also, the thermal shift (ΔTm) with Calf thymus DNA [5] was 11 °C. In the test on L1210, this compound gave an IC50 of 830 nM.

As to `CN(C)CCNc1ccc2c(ccc3c4cc5c(cc4cnc23)OCO5)n1`, the outcome (in the test with Calf thymus DNA [1]; in test [6]; in test [3]; in the test on Calf thymus DNA [4]) was Active. Moreover, the thermal shift (ΔTm) in the test with Calf thymus DNA [5] was 4 °C. This compound came in with an IC50 in the test with L1210 of 320 nM. Also, the outcome in test [7] was inactive.

Take `COc1cc2cnc3c4ccncc4ccc3c2cc1OC`: 6600 nM corresponded to half-maximal inhibition in the test on L1210 (IC50).

`COc1cc2cnc3c4ccnc(Cl)c4ccc3c2cc1OC`: it took 4300 nM to reach half-maximal inhibition with L1210 (IC50).

For `CN(C)CCCNc1nccc2c1ccc1c3cc4c(cc3cnc21)OCO4`, the result (in the test with Calf thymus DNA [1]; in test [6]; with Calf thymus DNA [2]; in test [3]) was Active. Further, the shift in melting temperature (ΔTm) in the test with Calf thymus DNA [5] amounted to 14 °C. Moreover, 290 nM corresponded to half-maximal inhibition in the test with L1210 (IC50). Moreover, in test [7], the outcome was inactive.

`COc1cc2cnc3c4ccnc(NCCN(C)C)c4ccc3c2cc1OC`: the result (in the test with Calf thymus DNA [1]; in test [3]) was Active. Moreover, the shift in melting temperature (ΔTm) in the test with Calf thymus DNA [5] worked out at 9 °C. In the test on L1210, inhibition was half-maximal at 3510 nM (IC50).

Compound `CCN(CC)CCCNc1nccc2c1ccc1c3cc(OC)c(OC)cc3cnc21` came in with a half-inhibitory concentration (IC50) in the test with L1210 of 3700 nM. In addition, the result in test [3] was Active.

In the test on L1210, `COc1cc2cnc3c4cccnc4ccc3c2cc1OC` returned a 50% inhibitory concentration (IC50) of 7100 nM.

The compound `c1cc2c(ccc3c4cc5c(cc4cnc23)OCO5)cn1` yielded a half-inhibitory concentration (IC50) in the test with L1210 of 4400 nM.
